One block for each compound: values may come before it. Activity calls are given as the source filed them. The calls are words filed in the database; no cut-off is given here.
How the values were obtained:
[1] = biological target: Glutamate carboxypeptidase 2 (Homo sapiens, UniProt Q04609); experiment: Inhibition of human recombinant GCP2 using N-acetyl-L-aspartyl-[3H]-L-glutamate as substrate by microplate assay
Outline: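 Radiometric enzyme assay using purified human recombinant GCPII with N-acetyl-L-aspartyl-[3H]-L-glutamate as substrate. IC50 was determined.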

[2] = AUC (0 to infinity) in fasted rat at 10 mg/kg, po; assay type: ADME, organism-based; set-up: time infinity, dose 10 mg/kg, route oral; details: plasma
Outline: (§1)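 Fasted rats dosed at 10 mg/kg intravenously (n = 4) or orally (n = 9). Plasma was sampled and the pharmacokinetic parameters Cmax, Tmax, AUCinf, CL/F, terminal t1/2 and oral bioavailability F were derived. Values are given as mean ± deviation for each route.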

Salmonella typhimurium [3] = experiment: Mutagenic activity in Salmonella typhimurium TA100 by Ames test in presence of S9 fraction; assay type: toxicity, organism-based; details: salmonella enterica subsp. enterica serovar typhimurium
[4] = Metabolic stability in monkey liver microsomes after 2 hrs; assay type: ADME, Macaca mulatta, Microsome; details: rhesus monkey
Outline: (§2)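 Compound was incubated with liver microsomes from mouse, rat, dog, monkey and human for 2 h. Metabolism was assessed by detection of compound turnover.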

[5] = Terminal half life in fasted rat at 10 mg/kg, po; assay type: ADME, organism-based; set-up: dose 10 mg/kg, route oral; details: in vivo, read-out: beta t1/2 (converted); outline: as §1
Salmonella typhimurium [6] = experiment: Mutagenic activity in Salmonella typhimurium TA1537 by Ames test in absence of S9 fraction; assay type: toxicity, organism-based; details: salmonella enterica subsp. enterica serovar typhimurium
[7] = Cmax in fasted rat at 10 mg/kg, po; assay type: ADME, organism-based; set-up: dose 10 mg/kg, route oral; details: in vivo; outline: as §1
Salmonella typhimurium [8] = experiment: Mutagenic activity in Salmonella typhimurium TA98 by Ames test in presence of S9 fraction; assay type: toxicity, organism-based; details: salmonella enterica subsp. enterica serovar typhimurium
Salmonella typhimurium [9] = experiment: Mutagenic activity in Salmonella typhimurium TA1535 by Ames test in presence of S9 fraction; assay type: toxicity, organism-based; details: salmonella enterica subsp. enterica serovar typhimurium
[10] = Inhibition of AMPA receptor at 10 uM
Outline: (§3)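 Outsourced receptor binding and enzyme panel, covering NMDA receptor (agonist, glycine, phencyclidine and polyamine sites), AMPA, kainate, strychnine-sensitive glycine receptor and kidney-type glutaminase. Percent inhibition was measured at 10 μM, with glutaminase tested up to 100 μM.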

[11] = Terminal half life in fasted rat at 10 mg/kg, iv; assay type: ADME, organism-based; set-up: dose 10 mg/kg, route intravenous; details: in vivo, read-out: beta t1/2 (converted); outline: as §1
[12] = Inhibition of NMDA receptor phencyclidine binding site at 10 uM; outline: as §3
Salmonella typhimurium [13] = experiment: Mutagenic activity in Salmonella typhimurium TA100 by Ames test in absence of S9 fraction; assay type: toxicity, organism-based; details: salmonella enterica subsp. enterica serovar typhimurium
Liver [14] = experiment: Metabolic stability in mouse liver microsomes after 2 hrs; assay type: ADME, Microsome; outline: as §2
Liver [15] = experiment: Metabolic stability in dog liver microsomes after 2 hrs; assay type: ADME, Canis lupus familiaris, Microsome; outline: as §2
[16] = Inhibition of NMDA receptor polyamine binding site at 10 uM; outline: as §3
Salmonella typhimurium [17] = experiment: Mutagenic activity in Salmonella typhimurium TA1537 by Ames test in presence of S9 fraction; assay type: toxicity, organism-based; details: salmonella enterica subsp. enterica serovar typhimurium
Rattus norvegicus = experiment: Antinociceptive activity in rat chronic constriction injury neuropathic pain model assessed as reduction of thermal hyperalgesia at 0.1 mg/kg/day measured on day 8 and 12 relative to vehicle-treated control; assay type: functional, organism-based
Outline: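 Rat chronic constriction injury model of neuropathic pain, after Bennett. Dosing was oral at 0.1 mg kg-1 day-1 against vehicle-treated controls. Read-out was thermal hyperalgesia on days 8 and 12, with significance at p < 0.05.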

Salmonella typhimurium [18] = experiment: Mutagenic activity in Salmonella typhimurium TA98 by Ames test in absence of S9 fraction; assay type: toxicity, organism-based; details: salmonella enterica subsp. enterica serovar typhimurium
[19] = Inhibition of kainate receptor at 10 uM; outline: as §3
[20] = AUC (0 to infinity) in fasted rat at 10 mg/kg, iv; assay type: ADME, organism-based; set-up: time infinity, dose 10 mg/kg, route intravenous; details: plasma; outline: as §1
[21] = Inhibition of NMDA receptor glycine binding site at 10 uM; outline: as §3
[22] = biological target: T1, Glutaminase kidney isoform, mitochondrial (Homo sapiens) (UniProt O94925); experiment: Inhibition of glutaminase kidney isoform at 100 uM
T1 sequence (whole entry): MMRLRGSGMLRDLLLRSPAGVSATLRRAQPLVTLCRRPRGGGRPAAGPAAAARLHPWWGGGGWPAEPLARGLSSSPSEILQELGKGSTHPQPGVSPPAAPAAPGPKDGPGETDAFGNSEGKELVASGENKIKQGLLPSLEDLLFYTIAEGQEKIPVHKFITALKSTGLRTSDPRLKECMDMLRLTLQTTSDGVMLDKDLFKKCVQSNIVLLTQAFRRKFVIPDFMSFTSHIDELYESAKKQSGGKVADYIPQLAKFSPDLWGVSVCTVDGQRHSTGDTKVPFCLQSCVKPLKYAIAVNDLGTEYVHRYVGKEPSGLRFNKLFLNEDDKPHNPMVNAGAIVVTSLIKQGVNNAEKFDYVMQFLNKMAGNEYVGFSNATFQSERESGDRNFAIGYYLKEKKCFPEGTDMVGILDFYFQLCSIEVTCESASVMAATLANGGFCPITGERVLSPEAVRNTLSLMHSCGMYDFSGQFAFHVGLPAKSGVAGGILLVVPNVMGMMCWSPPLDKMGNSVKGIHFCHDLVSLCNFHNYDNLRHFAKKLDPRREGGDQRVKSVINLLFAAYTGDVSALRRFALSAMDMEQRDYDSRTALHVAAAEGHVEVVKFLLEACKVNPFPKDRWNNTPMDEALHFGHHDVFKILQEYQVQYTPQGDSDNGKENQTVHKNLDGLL

Liver microsomes [23] = experiment: Metabolic stability in human liver microsomes after 2 hrs; assay type: ADME, Microsome; outline: as §2
[24] = Inhibition of strychnine-sensitive glycine receptor at 10 uM; outline: as §3
[25] = Apparent oral clearance in fasted rat at 10 mg/kg, iv; assay type: ADME, organism-based; set-up: dose 10 mg/kg, route oral; details: in vivo; outline: as §1
[26] = biological target: Voltage-gated inwardly rectifying potassium channel KCNH2 (Homo sapiens, UniProt Q12809); experiment: Inhibition of human ERG upto 100 uM
Sequence of Voltage-gated inwardly rectifying potassium channel KCNH2 (Q12809 whole entry): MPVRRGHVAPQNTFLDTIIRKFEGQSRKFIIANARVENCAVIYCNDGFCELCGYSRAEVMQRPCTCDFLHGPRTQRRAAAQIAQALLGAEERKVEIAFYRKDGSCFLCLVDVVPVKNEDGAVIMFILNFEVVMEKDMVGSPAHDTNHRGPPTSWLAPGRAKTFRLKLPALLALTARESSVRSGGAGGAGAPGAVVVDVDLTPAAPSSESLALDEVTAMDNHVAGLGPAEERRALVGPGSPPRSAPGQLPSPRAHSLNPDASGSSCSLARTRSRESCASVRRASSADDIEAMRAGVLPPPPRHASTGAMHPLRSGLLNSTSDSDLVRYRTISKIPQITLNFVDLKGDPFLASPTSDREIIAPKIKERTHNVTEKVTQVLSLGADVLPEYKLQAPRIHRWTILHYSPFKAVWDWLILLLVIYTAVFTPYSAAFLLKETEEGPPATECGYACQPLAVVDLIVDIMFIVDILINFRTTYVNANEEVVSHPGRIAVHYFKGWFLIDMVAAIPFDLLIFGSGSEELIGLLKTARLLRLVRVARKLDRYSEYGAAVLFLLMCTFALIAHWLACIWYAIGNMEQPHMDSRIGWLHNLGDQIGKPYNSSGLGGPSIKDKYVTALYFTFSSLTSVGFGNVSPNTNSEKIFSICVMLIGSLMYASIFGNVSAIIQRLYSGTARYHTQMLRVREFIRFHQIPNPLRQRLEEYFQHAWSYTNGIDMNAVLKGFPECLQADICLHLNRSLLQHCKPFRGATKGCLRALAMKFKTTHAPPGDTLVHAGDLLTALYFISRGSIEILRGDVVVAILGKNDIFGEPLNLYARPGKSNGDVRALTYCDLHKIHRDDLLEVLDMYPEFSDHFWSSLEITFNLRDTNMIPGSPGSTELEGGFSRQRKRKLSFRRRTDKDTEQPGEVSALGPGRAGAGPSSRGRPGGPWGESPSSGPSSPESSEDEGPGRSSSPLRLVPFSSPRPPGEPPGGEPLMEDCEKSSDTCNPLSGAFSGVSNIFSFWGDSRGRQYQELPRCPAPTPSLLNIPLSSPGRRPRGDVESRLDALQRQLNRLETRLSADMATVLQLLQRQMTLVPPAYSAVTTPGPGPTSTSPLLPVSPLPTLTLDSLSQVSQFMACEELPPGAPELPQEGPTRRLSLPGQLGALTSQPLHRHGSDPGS
Outline: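 hERG channel assay run by an external contractor, with compound tested at concentrations up to 100 μM.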

[27] = Apparent oral clearance in fasted rat at 10 mg/kg; assay type: ADME, organism-based; set-up: dose 10 mg/kg, route oral; details: in vivo; outline: as §1
[28] = Oral bioavailability in fasted rat at 10 mg/kg; assay type: ADME, organism-based; details: in vivo; outline: as §1
Liver microsomes [29] = experiment: Metabolic stability in rat liver microsomes after 2 hrs; assay type: ADME, Microsome; outline: as §2
[30] = Tmax in fasted rat at 10 mg/kg, po; assay type: ADME, organism-based; set-up: dose 10 mg/kg, route oral; details: in vivo; outline: as §1
[31] = Inhibition of NMDA receptor at 10 uM; outline: as §3
Salmonella typhimurium [32] = experiment: Mutagenic activity in Salmonella typhimurium TA1535 by Ames test in absence of S9 fraction; assay type: toxicity, organism-based; details: salmonella enterica subsp. enterica serovar typhimurium

Sequence of Glutamate carboxypeptidase 2 (Q04609 whole entry): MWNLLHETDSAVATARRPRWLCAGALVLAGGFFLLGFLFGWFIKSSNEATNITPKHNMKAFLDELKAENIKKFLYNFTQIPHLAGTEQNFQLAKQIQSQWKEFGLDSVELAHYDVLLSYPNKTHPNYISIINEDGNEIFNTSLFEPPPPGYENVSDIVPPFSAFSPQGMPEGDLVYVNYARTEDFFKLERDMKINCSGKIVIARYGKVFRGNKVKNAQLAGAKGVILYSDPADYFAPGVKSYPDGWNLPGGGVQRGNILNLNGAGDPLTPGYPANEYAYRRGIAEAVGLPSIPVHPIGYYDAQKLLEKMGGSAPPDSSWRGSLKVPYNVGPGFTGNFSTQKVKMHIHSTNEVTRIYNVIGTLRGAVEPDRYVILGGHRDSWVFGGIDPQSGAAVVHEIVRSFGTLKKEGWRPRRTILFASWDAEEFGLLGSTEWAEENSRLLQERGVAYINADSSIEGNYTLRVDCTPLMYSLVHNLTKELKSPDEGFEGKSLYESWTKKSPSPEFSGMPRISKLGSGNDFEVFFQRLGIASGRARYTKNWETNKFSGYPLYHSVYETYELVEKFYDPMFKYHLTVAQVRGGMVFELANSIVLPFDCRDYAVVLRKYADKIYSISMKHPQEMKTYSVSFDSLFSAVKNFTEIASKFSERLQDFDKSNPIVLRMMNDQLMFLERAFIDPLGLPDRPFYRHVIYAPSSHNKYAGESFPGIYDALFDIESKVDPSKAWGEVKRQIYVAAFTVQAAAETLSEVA

SMILES: O=C(O)c1cc(CS)ccc1-c1ccccc1
IC50 [1]: 5700 nM

SMILES: O=C(O)c1ccccc1CCS
IC50 [1]: 930 nM

SMILES: O=C(O)c1ccccc1-c1cccc(CCS)c1C(=O)O
IC50 [1]: 230 nM

SMILES: O=C(O)c1ccc(COc2cccc(CCS)c2C(=O)O)cc1
IC50 [1]: 200 nM

SMILES: O=C(O)c1cccc(-c2cccc(CCS)c2C(=O)O)c1
Activity (Salmonella typhimurium [3]): Non-toxic
Stability [4]: Stable
half-life [5]: 3.2 h
AUC(0-inf) [2]: 33800 ng·h/mL
Activity (Salmonella typhimurium [6]): Non-toxic
Cmax [7]: 7100 ng/mL
Activity (Salmonella typhimurium [8]): Non-toxic
Activity (Salmonella typhimurium [9]): Non-toxic
inhibition [10]: inactive
half-life [11]: 3.6 h
inhibition [12]: inactive
Activity (Salmonella typhimurium [13]): Non-toxic
Stability (Liver [14]): Stable
Stability (Liver [15]): Stable
inhibition [16]: inactive
Activity (Salmonella typhimurium [17]): Non-toxic
Activity (Rattus norvegicus): Active
Activity (Salmonella typhimurium [18]): Non-toxic
inhibition [19]: inactive
AUC(0-inf) [20]: 90600 ng·h/mL
inhibition [21]: 12%
inhibition [22]: inactive
Stability (Liver microsomes [23]): Stable
inhibition [24]: inactive
CL/F [25]: 4.45 mL/min/kg
inhibition (INH) [26]: Not Active
CL/F [27]: 5.3 mL/min/kg
bioavailability [28]: 37%
Stability (Liver microsomes [29]): Stable
Tmax [30]: 1.1 h
inhibition [31]: < 5%
Activity (Salmonella typhimurium [32]): Non-toxic

SMILES: O=C(O)c1ccccc1COc1ccc(CS)cc1C(=O)O
IC50 [1]: 41 nM

SMILES: O=C(O)c1cccc(COc2ccc(CS)cc2C(=O)O)c1
IC50 [1]: 2 nM

SMILES: O=C(O)c1ccc(COc2ccc(CS)cc2C(=O)O)cc1
IC50 [1]: 16 nM

SMILES: O=C(O)c1c(CCS)cccc1-c1ccccc1
IC50 [1]: 1400 nM

Second part, the compound after the results:

IC50 [1]: 38 nM
SMILES: O=C(O)c1cccc(-c2ccc(CS)cc2C(=O)O)c1

IC50 [1]: 52 nM
SMILES: O=C(O)c1ccc(-c2ccc(CS)cc2C(=O)O)cc1

AUC(0-inf) [2]: 1820 ng·h/mL
SMILES: O=C(O)CCC(CCCS)C(=O)O (centres undefined)

IC50 [1]: 140 nM
SMILES: O=C(O)c1ccccc1COc1cccc(CCS)c1C(=O)O

IC50 [1]: 7 nM
SMILES: O=C(O)c1ccc(-c2cccc(CCS)c2C(=O)O)cc1

IC50 [1]: 200 nM
SMILES: O=C(O)c1c(CCS)cccc1OCc1ccccc1

IC50 [1]: 69 nM
SMILES: O=C(O)c1cccc(COc2cccc(CCS)c2C(=O)O)c1

IC50 [1]: 1300 nM
SMILES: O=C(O)c1cccc(CS)c1

IC50 [1]: 340 nM
SMILES: O=C(O)c1ccccc1-c1ccc(CS)cc1C(=O)O

Reference: ChEMBL document CHEMBL2150994, “Design, synthesis, and pharmacological evaluation of glutamate carboxypeptidase II (GCPII) inhibitors based on thioalkylbenzoic acid scaffolds” (J Med Chem, 2012)
